Our source for the inhibition and IC50 values is ChEMBL document CHEMBL4041508, “Synthesis and biological evaluation of chemical tools for the study of Dolichol Linked Oligosaccharide Diphosphatase (DLODP)” (Eur J Med Chem, 2017).

pIC50: −log10 of the molar value. Calls of active or inactive are those of the source. No cut-off for these calls is given here.

For experiment [1], the species on record is Homo sapiens. The experiment can be described thus: Inhibition of DLODP in human HepG2 microsomal membrane assessed as reduction in [3H]OSP production at 50 mM using Glc3-0[3H]Man9-5GlcNAc2-PP-dolichol as substrate at pH 5.5 measured after 20 to 60 mins by scintillation counting. Type of experiment: cell membranes.
The nature of experiment [2]: Inhibition of DLODP in human HepG2 microsomal membrane assessed as reduction in [3H]OSP production using Glc3-0[3H]Man9-5GlcNAc2-PP-dolichol as substrate at pH 5.5 measured after 20 to 60 mins by scintillation counting. Type of experiment: cell membranes.
Experiment [3] is filed under the species Homo sapiens. The experiment can be described thus: Inhibition of DLODP in human HepG2 microsomal membrane assessed as reduction in [3H]OSP production at 3 mM using Glc3-0[3H]Man9-5GlcNAc2-PP-dolichol as substrate at pH 5.5 measured after 20 to 60 mins by scintillation counting. Type of experiment: cell membranes.
Experiment [4] is filed under the species Homo sapiens. Put plainly: Inhibition of DLODP in human HepG2 microsomes assessed as reduction in neutral oligosaccharide production at low concentration using Glc3-0[3H]Man9-5GlcNAc2-PP-dolichol as substrate measured after 20 to 60 mins by scintillation counting. Put shortly:
(§1)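 Cells grown in RPMI 1640 with 10% fetal calf serum and 1% penicillin/streptomycin, plus 1% non-essential amino acids for Caco-2 TC7, for 8 days before total membrane preparation. Assay uses 20 µg membrane protein in standard mix (100 mM MES pH 5.5, 1 mM CoCl2, 0.1% NP-40) with added inhibitor, 37 °C. Radioactivity in OSP and neutral oligosaccharides separated by ion exchange, counted by scintillation.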

For experiment [5], the species on record is Homo sapiens. The experiment can be described thus: Inhibition of DLODP in human HepG2 microsomes assessed as reduction in OSP production at higher concentration using Glc3-0[3H]Man9-5GlcNAc2-PP-dolichol as substrate measured after 20 to 60 mins by scintillation counting. Put shortly:
as §1

The species named for experiment [6] is Homo sapiens. The experiment can be described thus: Inhibition of DLODP in human Caco2 microsomes assessed as reduction in neutral oligosaccharide production at low concentration using Glc3-0[3H]Man9-5GlcNAc2-PP-dolichol as substrate measured after 20 to 60 mins by scintillation counting. Put shortly:
as §1

For experiment [7], the species on record is Homo sapiens. Put plainly: Inhibition of DLODP in human Caco2 microsomes assessed as reduction in OSP production at higher concentration using Glc3-0[3H]Man9-5GlcNAc2-PP-dolichol as substrate measured after 20 to 60 mins by scintillation counting. The gist of the method:
as §1

As to `OC[C@H]1OC(O)[C@@H](O)[C@@H](O)[C@@H]1O` (stereo not given in full), the inhibition (usually the relative decrease from the control value, in per cent) in the experiment listed under Homo sapiens [1] is “inactive”.

For `O=[N+]([O-])c1ccc(OP(=O)(O)O)cc1` [p-NITROPHENYLPHOSPHATE], in experiment [2], the pIC50 – broadly, the IC50 on a negative log10 scale, so that one unit is a factor of ten – is 2.38.

Turning to `CC(C)=CCC[C@H](C)CCOP(=O)(O)CP(=O)(O)O`, in experiment [2], the pIC50 is 3.15.

Take `CC(=O)N[C@H]1[C@@H](O[P@@](=O)(O)O[P@@](=O)(O)OC[C@H]2O[C@@H](n3ccc(=O)[nH]c3=O)[C@H](O)[C@@H]2O)O[C@H](CO)[C@@H](O)[C@@H]1O`: the inhibition entry in the experiment filed under Homo sapiens [3] is “inactive”. With `CC(=O)N[C@@H]1[C@@H](O)[C@H](O[C@@H]2O[C@H](CO)[C@@H](O)[C@H](O)[C@@H]2O)[C@@H](CO)O[C@@H]1O`, in the experiment listed under Homo sapiens [1], the inhibition amounted to 30%. Take `CO[C@H]1O[C@H](CO)[C@@H](O)[C@H](O)[C@@H]1O`: in the experiment listed under Homo sapiens [1], the inhibition result is “inactive”.

As for `CC(C)O`, in the experiment listed under Homo sapiens [1], the inhibition result is “Active”. Consider `O=[N+]([O-])c1ccc(OP(=O)(O)Oc2ccc([N+](=O)[O-])cc2)cc1`, for which the pIC50 in experiment [2] was 2.92. Turning to `CC(=O)N[C@@H]1[C@@H](O)[C@H](O)[C@@H](CO)O[C@@H]1O`, the inhibition entry in the experiment listed under Homo sapiens [1] was “inactive”. In the case of `CC(C)=CCC/C(C)=C/CC/C(C)=C/CC/C(C)=C/CC/C(C)=C/CC/C(C)=C/CC/C(C)=C/CC/C(C)=C/CC/C(C)=C/COP(=O)(O)OP(=O)(O)O`, the pIC50 in experiment [2] is 5.33. As for `CC(=O)N[C@@H]1[C@@H](O)[C@H](O[C@@H]2O[C@H](CO)[C@@H](O)[C@H](O)[C@H]2NC(C)=O)[C@@H](CO)O[C@@H]1O`, the inhibition in the experiment filed under Homo sapiens [1] was under 10%. With `O=P(O)(O)CP(=O)(O)O`, in the experiment listed under Homo sapiens [3], the inhibition result is “inactive”. Regarding `CC(=O)N[C@H]1[C@@H](OP(=O)(O)O)O[C@H](CO)[C@@H](O)[C@@H]1O`, the pIC50 in experiment [2] is under 2.52. The inhibition entry in the experiment listed under Homo sapiens [4], in the experiment listed under Homo sapiens [5], in the experiment listed under Homo sapiens [6] and in the experiment filed under Homo sapiens [7] was “Active” each time. On to `CC(=O)N[C@@H]1[C@@H](O)[C@H](O[C@@H]2O[C@H](CO)[C@H](O)[C@H](O)[C@H]2O)[C@@H](CO)O[C@@H]1O`, for which, in the experiment filed under Homo sapiens [1], the inhibition entry was “inactive”. Same read-out and setting: with `CO[C@@H]1O[C@H](CO)[C@@H](O)[C@H](O)[C@@H]1O` the figure was 10%.

On to `CCCOP(=O)(O)O`, for which the inhibition result in the experiment filed under Homo sapiens [3] was “inactive”.
